In the library only some 2.2% were active in any assay of this set; here they are far more common.
ERp5 block: blocks human ERp5 reductase activity on insulin. ERp5 insulin aggregation, absorbance 650 nm, 90 min. inhibition, % at 9.99 µM. actives 0.05% (n = 350,000);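 active = mean replicate inhibition above about 25%, with every replicate also reaching it, limit read from the data, passing the limit was not always enough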
Target sequence (Q15084 whole entry, looked up): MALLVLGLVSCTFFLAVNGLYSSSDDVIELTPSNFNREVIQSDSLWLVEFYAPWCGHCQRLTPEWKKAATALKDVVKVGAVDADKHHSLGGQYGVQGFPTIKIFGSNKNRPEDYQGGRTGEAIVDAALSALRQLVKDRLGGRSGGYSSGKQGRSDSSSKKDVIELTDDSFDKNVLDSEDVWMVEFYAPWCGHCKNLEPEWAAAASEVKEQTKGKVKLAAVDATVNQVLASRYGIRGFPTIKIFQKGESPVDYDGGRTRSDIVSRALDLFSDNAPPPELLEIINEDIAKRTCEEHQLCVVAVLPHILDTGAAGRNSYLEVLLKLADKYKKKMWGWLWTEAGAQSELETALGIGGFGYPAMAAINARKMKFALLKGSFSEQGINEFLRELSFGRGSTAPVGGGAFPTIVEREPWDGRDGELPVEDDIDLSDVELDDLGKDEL
PvdQ inh: P. aeruginosa PvdQ acylase inhibition | inhibition, % at 10 µM | actives 0.063% (n = 340,000) | purified PvdQ acylase, fluorescence plate reader | AID 488965; in the data active = inhibition above about 30%, passing the limit was not always enough;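 also: 0% = vehicle neutral wells and 100% = reference inhibitor wells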
FN deposit inh: fibronectin deposition inhibition; AH1F fibroblasts, Alexa488-fibronectin deposition fluorescence, overnight; inhibition, % at 12.6 µM; actives 0.086% (n = 350,000); AID 743247;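 active = mean inhibition across replicates of 30% or more, regardless of how many single replicates reach that level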;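 also: positive control wells lacked labelled fibronectin entirely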
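material = AH1F fibroblast monolayer depositing Alexa488-labelled fibronectin into matrix | amount = 10000 AH1F cells/well | buffer or medium = DMEM plus 2% serum, read in PBS | incubation = 1 h cell adhesion before compound, then overnight fibronectin incubation | detection = fluorescence at 485 nm excitation, 525 nm emission | evaluation = percent inhibition as loss of matrix-bound fibronectin fluorescence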
HIV Env fusion: HIV envelope-mediated fusion inhibition. actives 1.1% (n = 360,000). HeLa-JRFL Env/CEM21 cell fusion, luciferase. inhibition, % at 12.3 µM;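 active = mean replicate inhibition score of at least 50 and every replicate individually at or above 50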;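 also: 0% = plate neutral controls and 100% = maraviroc near 300 nM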
PDI turbidity: inhibitors of human protein disulfide isomerase. inhibition, % at 10 µM. actives 0.052% (n = 350,000). P07237. AID 588391. PDI insulin aggregation turbidity, A650, 90 min;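 active = mean inhibition across replicates of 30% or more, whatever share of single replicates reach that level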
rRNA inh HTS: inhibitors of bacterial rRNA selective over humanized ribosomes | E. coli WT GFP vs humanized-ribosome RFP mutants, fluorescence, 24 h; active compounds read low; DMSO median 0, no signal -100 | AID 720706 | GFP signal change (wild-type ribosome), % (test concentration not listed) | actives 1.6% (n = 350,000);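 active = significant combined selectivity score with lowered wild-type GFP, culture density cut under 30%, mutant RFP and density less affected; inactive = any of these conditions unmet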
* = called active by the depositor; . = no result given; ! = a repeat was not active; [ ] = remark or other dose.

SMILES | ERp5 block | PvdQ inh | FN deposit inh | HIV Env fusion | PDI turbidity | rRNA inh HTS
CC(C)CNC(=O)COC(=O)c1ccccc1SCC(=O)NCC(C)C | 2 | -22 | -4 | 2 | -2 | 9
CO[C@@H]1CN(C)C(=O)c2cc(NC(=O)NC(C)C)ccc2OC[C@H](C)N(C)C[C@@H]1C | -4 | . | -5 | . | . | 2
C[C@H](CO)N1C[C@H](C)[C@H](CN(C)C(=O)Nc2ccc(C(F)(F)F)cc2)OCCCC[C@H](C)Oc2ccc(NS(=O)(=O)c3ccc(F)cc3)cc2C1=O | 4 | . | -1 | 59*[16.7 µM] | . | 7
C[C@@H]1CN([C@@H](C)CO)C(=O)c2cccc(NC(=O)Nc3ccc(C(F)(F)F)cc3)c2O[C@H]1CN(C)Cc1ccc(Cl)c(Cl)c1 | -2 | . | . | 85*[16.7 µM] | . | -1
COc1ccc(C(O)(C2CCCCC2)C(CN2CCOCC2)c2ccccc2)cc1 (configuration not stated) | 0 | -18 | -19 | 74* | 7 | -33
CCc1cccc(NC(=O)CCC(=O)N2CCSc3ccccc32)c1 | 2 | -6 | 13 | 0 | . | -24*
C[C@@H]1CN([C@@H](C)CO)C(=O)c2cc(NS(=O)(=O)c3ccccc3)ccc2O[C@H]1CN(C)Cc1ccc(Oc2ccccc2)cc1 | . | . | . | 94*[16.7 µM] | . | 6
O=C(N/N=C/c1ccncc1)c1ccccc1 | . | 20 | . | . | -5 | .
C[C@@H]1CCCCO[C@@H](CN(C)C(=O)CCC(F)(F)F)[C@@H](C)CN([C@@H](C)CO)C(=O)c2cc(NS(=O)(=O)c3ccc(Cl)cc3)ccc2O1 | 70* | . | -4 | 13[16.7 µM] | . | -1
COc1ccc(CN(C)Cc2c(O)ccc3cc(Br)ccc23)cc1OC | -4 | 15 | -8 | 35 | 5 | -23*
CC1CCC(C(C)C)C(OC(=O)Cn2c(-c3ccc(Br)cc3)[n+](C)c3ccccc32)C1 (configuration not stated) | -2 | -18 | 21 | 58*! | 5 | -59
CC(C)NC(=O)Nc1ccc2c(c1)C(=O)N([C@H](C)CO)C[C@@H](C)[C@@H](CN(C)Cc1ccccc1)OCCCC[C@H](C)O2 | 1 | . | -2 | -10[16.7 µM] | . | -8
CCn1c2ccccc2c2nc3cc(OC)c(OC)cc3nc21 | . | 6 | 35* | -61 | 6 | .
CC(=O)c1ccc(OCc2cc(C(=O)N3CCC(c4ccncc4)CC3)no2)cc1 | 2 | -11 | -2 | 32 | -1 | -4
CO[C@H]1CN(C)C(=O)c2ccc(NS(=O)(=O)c3ccccc3)cc2OC[C@H](C)N(C(=O)NC(C)C)C[C@H]1C | -3 | . | -4 | . | . | -2
Clc1cccc(Cl)c1COn1nnc2ccccc21 | . | -8 | . | -61 | 3 | .
O=C(/C=C/c1ccc([N+](=O)[O-])cc1)c1ccccc(=O)c1O | -14 | -2 | 5 | -272 | -7 | -14*
CCCN(C)C[C@H]1Oc2cc(-c3ccccc3OC)ccc2S(=O)(=O)N([C@H](C)CO)C[C@H]1C | -5 | . | -3 | -13[16.7 µM] | . | 2
O=C(Cn1c(=O)n(Cc2ccco2)c(=O)c2ccccc21)Nc1cccc(Cl)c1 | -3 | 6 | -9 | 95* | -2 | -15
O=C1C=C(NCc2ccc(Cl)cc2)CC(c2ccco2)C1 (configuration not stated) | . | -6 | 0 | -17 | 3 | .
CNC(=O)C[C@H]1CC[C@@H]2[C@H](COc3ccc(NS(=O)(=O)c4cccc(F)c4)cc3C(=O)N2C)O1 | 3 | . | -12 | -33[16.7 µM] | . | 3
CCOc1cc(/C=C2\N=C(C)OC2=O)cc(Br)c1OCCc1ccccc1 | 14 | 0 | . | . | 12 | -24*
Cc1ccc(-c2nc(C#N)c(NCC3CCCO3)o2)cc1 (configuration not stated) | -1 | -15 | . | -26 | 8 | -24*
C[C@H]1CN([C@@H](C)CO)C(=O)c2cc(/C=C/c3ccccc3)cnc2O[C@H]1CN(C)S(=O)(=O)c1ccccc1 | -16 | . | -7 | 8[16.7 µM] | . | -5
O=C(c1cccnc1)N1CC[C@@H]2[C@H](CO)Nc3ccc(-c4ccc(F)cc4)cc3[C@@H]21 | -6 | . | 8 | . | . | -2
SMILES | ERp5 block | PvdQ inh | FN deposit inh | HIV Env fusion | PDI turbidity | rRNA inh HTS
O=C(NCc1nnc(SCc2ccccc2)n1-c1ccc(F)cc1)C12CC3CC(CC(C3)C1)C2 | 4 | -9 | -4 | 23 | -18 | -52
COCC(=O)N1C[C@H](C)[C@@H](OC)CN(C)C(=O)c2ccc(NC(=O)NC(C)C)cc2OC[C@H]1C | 1 | . | -4 | . | . | 2
C[C@@]12C(=O)N(c3ccc(C(F)(F)F)cc3)C(=O)N1[C@@H]1c3ccccc3OC[C@@H]1[C@H]2c1ccccc1 | . | -2 | . | . | -4 | .
COc1ccccc1N(CC(=O)NCCSCc1ccccc1)S(=O)(=O)c1ccccc1 | -7 | . | -6 | 22 | 2 | -15*
COCC#Cc1cnc2c(c1)C(=O)N([C@@H](C)CO)C[C@H](C)[C@H](CN(C)Cc1ccc3c(c1)OCO3)O2 | 6 | . | -11 | 2[16.7 µM] | . | 4
O=C(NC[C@@H]1CC[C@H]2[C@H](CN2Cc2cc(-c3ccccc3)on2)O1)c1ccc2c(c1)OCO2 | 1 | . | . | 58*[16.7 µM] | . | .
O=C(Nc1cccc(S(=O)(=O)N2CCOCC2)c1)[C@@H]1CCCN1S(=O)(=O)c1ccc(Cl)cc1 | . | -10 | 1 | 62* | -6 | .
COc1ccc2c3c([nH]c2c1)[C@H](CO)N(C(=O)Nc1ccccc1F)CC31CCN(C(=O)C2CC2)CC1 | 7 | . | . | . | . | 2
O=C(C[C@H]1C[C@H]2c3cc(NC(=O)C4CCC4)ccc3O[C@H]2[C@@H](CO)O1)NCc1ccc(-c2ccccc2)cc1 | 3 | . | -26 | 3[16.7 µM] | . | 5
Cc1c(C(=O)N2CCN(c3ccccc3F)CC2)oc2c1C(=O)CC(C)(C)C2 | 1 | -8 | 8 | 21 | -1 | -3
O=C(c1cc(Br)c(Br)s1)N1CCOCC1 | 5 | -2 | 0 | 63* | 6 | 6
CC(C)NC(=O)N1CC2(C1)[C@@H](c1ccccc1)[C@@H](CO)N2C(=O)C1CC1 | 1 | . | 8 | . | . | 5
Cc1ccc(NC(=O)c2cc(CC(C)C)nc3ccccc23)cc1 | 0 | -13 | 4 | 68* | -1 | -8
CCOCC(=O)Nc1c(C(=O)Nc2ccc3c(c2)OCCO3)oc2ccccc12 | 4 | 11 | 1 | -65 | -2 | -25*
O=C(/C=C/c1c(F)cccc1Cl)c1ccc(O)cc1 | -1 | 3 | 17 | 12 | 79* | -56
Cc1ccccc1CSCC(=O)Nc1ccccc1Br | 0 | -13 | -5 | 7 | -3 | -23*
CCN(CC)S(=O)(=O)c1ccc(N2CCCC2)c(NC(=O)Cc2ccc(OC)cc2)c1 | 3 | -9 | 0 | 54 | -8 | -34*
O=C(Nc1ccc2c(c1)CCC2)C1CCN(c2c3c(nc4ncnn24)CCC3)CC1 | . | -13 | 2 | 96* | 1 | .
Cc1[nH]c2ccccc2c1/C=N/Nc1nc2ccccc2[nH]1 | 7 | 7 | 20 | -76 | -5 | -47*
O=C(C[C@H]1C=C[C@@H](NC(=O)CCN2CCCCC2)[C@H](CO)O1)Nc1ccccc1 | -1 | . | . | -11[16.7 µM] | . | 1
C[C@H](NC(=O)C[C@@H]1CC[C@@H](NC(=O)Nc2ccc3c(c2)OCO3)[C@@H](CO)O1)c1ccccc1 | 0 | . | -9 | 7[16.7 µM] | . | 0

Assay outcomes from PubChem BioAssay.
